From BindingDB's records for doi:10.1021/jm970730q (Tulane University School of Medicine, 1998) come the findings set out here.

Broadly, the IC50 is the concentration that inhibits the measured activity by half. A low value points to greater potency.

Test [1] has as its target Somatostatin receptor type 1 (Homo sapiens, UniProt P30872). Briefly: Binding affinity towards cloned human somatostatin 1 (hsst) receptor. The essentials:
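Membranes from CHO-K1 cells stably transfected with the human receptor subtype (calcium phosphate transfection, G418 selection), homogenised and washed in Tris-HCl. Separated by filtration on PEI-soaked GF/C filters; nonspecific binding with 1.0 µM SRIF.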

Test [2] concerns the target Somatostatin receptor type 4 (Homo sapiens, UniProt P31391). Briefly: Binding affinity towards cloned human somatostatin 4 (hsst) receptor.

Positions of bridges follow the written chain, without caps; N, C: chain ends. Non-standard residues stand in square brackets, D forms with d. Residues, ends and D or L forms follow the SMILES beside them. Dip = N[C@H](C(=O)O)C(c1ccccc1)c1ccccc1; 2Nal = N[C@@H](Cc1ccc2ccccc2c1)C(=O)O; 3Pal = N[C@@H](Cc1cccnc1)C(=O)O

Sequence of Somatostatin receptor type 1 (P30872 whole entry): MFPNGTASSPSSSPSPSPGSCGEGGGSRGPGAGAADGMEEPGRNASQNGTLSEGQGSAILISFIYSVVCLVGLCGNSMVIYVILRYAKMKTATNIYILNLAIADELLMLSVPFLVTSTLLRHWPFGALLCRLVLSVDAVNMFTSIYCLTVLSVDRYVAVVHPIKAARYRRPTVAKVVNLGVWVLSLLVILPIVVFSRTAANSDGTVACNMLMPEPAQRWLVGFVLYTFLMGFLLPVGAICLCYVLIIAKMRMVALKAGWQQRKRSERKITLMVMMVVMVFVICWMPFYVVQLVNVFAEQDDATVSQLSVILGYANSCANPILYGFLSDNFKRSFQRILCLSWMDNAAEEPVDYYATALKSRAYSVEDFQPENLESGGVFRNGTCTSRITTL
Sequence of Somatostatin receptor type 4 (P31391 whole entry): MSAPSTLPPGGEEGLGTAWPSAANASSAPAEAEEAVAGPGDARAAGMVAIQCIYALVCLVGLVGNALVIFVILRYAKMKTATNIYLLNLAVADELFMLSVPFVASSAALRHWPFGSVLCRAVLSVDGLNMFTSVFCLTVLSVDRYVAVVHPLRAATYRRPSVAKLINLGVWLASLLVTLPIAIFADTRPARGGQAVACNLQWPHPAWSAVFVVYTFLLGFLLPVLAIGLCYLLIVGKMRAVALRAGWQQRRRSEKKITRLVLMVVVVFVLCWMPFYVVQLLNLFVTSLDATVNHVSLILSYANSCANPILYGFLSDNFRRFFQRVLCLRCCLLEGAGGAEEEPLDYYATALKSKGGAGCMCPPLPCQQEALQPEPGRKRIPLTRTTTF

Consider `CC(C)[C@@H]1NC(=O)[C@H](CCCCN)NC(=O)[C@@H](Cc2c[nH]c3ccccc23)NC(=O)[C@H](Cc2c[nH]cn2)NC(=O)[C@H](NC(=O)[C@@H](N)C(c2ccccc2)c2ccccc2)CSSC[C@@H](C(=O)N[C@H](C(N)=O)C(c2ccccc2)c2ccccc2)NC1=O` [H-Dip-cyclo[DCys-His-DTrp-Lys-Val-Cys]-Dip-NH2] (H-[Dip][dC]H[dW]KVC[Dip]-NH2; disulfide 2-7), for which the IC50 in test [1] was 1000 nM.

With `CC(C)[C@@H]1NC(=O)[C@H](CCCCN)NC(=O)[C@@H](Cc2c[nH]c3ccccc23)NC(=O)[C@H](Cc2cccnc2)NC(=O)[C@H](NC(=O)[C@@H](N)C(c2ccccc2)c2ccccc2)CSSC[C@@H](C(=O)N[C@H](C(N)=O)C(c2ccccc2)c2ccccc2)NC1=O` [H-Dip-cyclo[DCys-Pal-DTrp-Lys-Val-Cys]-Dip-NH2] (H-[Dip][dC][3Pal][dW]KVC[Dip]-NH2; disulfide 2-7), the IC50 in test [2] and in test [1] was 1000 nM each time.

For the compound `CC(C)[C@@H]1NC(=O)[C@H](CCCCN)NC(=O)[C@@H](Cc2c[nH]c3ccccc23)NC(=O)[C@H](Cc2c[nH]cn2)NC(=O)[C@H](NC(=O)[C@@H](N)C(c2ccccc2)c2ccccc2)CSSC[C@@H](C(=O)N[C@@H](Cc2ccc3ccccc3c2)C(N)=O)NC1=O` [H-Dip-cyclo[DCys-His-DTrp-Lys-Val-Cys]-Nal-NH2] (H-[Dip][dC]H[dW]KVC[2Nal]-NH2; disulfide 2-7), in test [2], the IC50 was determined as 1000 nM.
